# Key:
# [1] = system: MCF7; test: Antiproliferative activity against human MCF7 cells after 48 hrs by MTT assay; format: functional, cell-based; settings: MCF7, 48 h
# Summary of the method: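 MCF-7 human breast cancer cells exposed to compounds for 48 h. Cytotoxicity read by MTT assay. IC50 taken as the concentration giving 50% inhibition of cell growth.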
# [2] = target: Tubulin (Bos taurus, UniProt Q6B856+Q862L2+Q862F3); test: Inhibition of bovine brain tubulin polymerization after 20 mins in presence of GTP by spectrophotometric analysis
SMILES,IC50 [1],IC50 [2],pIC50 [2]
O=C(/C=C/c1ccc2c(c1)OCCO2)NS(=O)(=O)c1ccccc1,2.16 µg/mL,5.47 µM,5.262
O=C(/C=C/c1ccc2c(c1)OCCCO2)NS(=O)(=O)c1ccc(Br)cc1,> 100 µg/mL,> 100 µM,–
Cc1ccc(S(=O)(=O)NC(=O)/C=C/c2ccc3c(c2)OCO3)cc1,48.9 µg/mL,40.85 µM,4.389
O=C(/C=C/c1ccc2c(c1)OCO2)NS(=O)(=O)c1ccccc1,0.17 µg/mL,0.88 µM,6.056
O=C(/C=C/c1ccc2c(c1)OCCCO2)NS(=O)(=O)c1ccc(Cl)cc1,> 100 µg/mL,> 100 µM,–
O=C(/C=C/c1ccc2c(c1)OCCCO2)NS(=O)(=O)c1ccccc1,53.9 µg/mL,49.01 µM,4.31
O=C(/C=C/c1ccc2c(c1)OCO2)NS(=O)(=O)c1ccc(Br)cc1,89 µg/mL,51.59 µM,4.288
O=C(/C=C/c1ccc2c(c1)OCCO2)NS(=O)(=O)c1ccc(Br)cc1,> 100 µg/mL,> 100 µM,–
O=C(/C=C/c1ccc2c(c1)OCO2)NS(=O)(=O)c1ccc(F)cc1,74 µg/mL,76.9 µM,4.114
O=C(/C=C/c1ccc2c(c1)OCCCO2)NS(=O)(=O)c1ccc(F)cc1,> 100 µg/mL,> 100 µM,–
Cc1ccc(S(=O)(=O)NC(=O)/C=C/c2ccc3c(c2)OCCCO3)cc1,> 100 µg/mL,> 100 µM,–
O=C(/C=C/c1ccc2c(c1)OCCO2)NS(=O)(=O)c1ccc(Cl)cc1,51.3 µg/mL,87.92 µM,4.056
Cc1ccc(S(=O)(=O)NC(=O)/C=C/c2ccc3c(c2)OCCO3)cc1,> 100 µg/mL,93.33 µM,4.03
O=C(/C=C/c1ccc2c(c1)OCCO2)NS(=O)(=O)c1ccc(F)cc1,52.1 µg/mL,27.46 µM,4.562
O=C(/C=C/c1ccc2c(c1)OCO2)NS(=O)(=O)c1ccc(Cl)cc1,47.3 µg/mL,94.72 µM,4.024
COc1cc2c(c(OC)c1OC)-c1ccc(OC)c(=O)cc1[C@@H](NC(C)=O)CC2 [COLCHICINE],0.33 µg/mL,–,–

# Source: ChEMBL document CHEMBL4325879, “Optimization of substituted cinnamic acyl sulfonamide derivatives as tubulin polymerization inhibitors with anticancer activity” (Bioorg Med Chem Lett, 2018)
